Consider nine molecules from ChEMBL document CHEMBL2016458, “Design and optimization of quinazoline derivatives as melanin concentrating hormone receptor 1 (MCHR1) antagonists” (Bioorg Med Chem Lett, 2012).

By pIC50 is commonly meant the IC50 on a negative log10 scale, so that one unit is a factor of ten. For orientation: inhibition means the drop in the measured response relative to a control, in per cent. By solubility is commonly meant how much of the substance goes into solution per volume. By Cmax is commonly meant the peak of the concentration-time curve. A word on the half-life: it is how long it takes for the measured level to halve. For orientation: AUC(0-t) means exposure summed from dosing to a finite time, without extrapolation to infinity. Usually Tmax stands for the time from dosing to the highest level.

pIC50: −log10 of the molar value. Values after ≈ are worked out from the molar mass of the structure shown.

Data set [1] has as its target T1, Melanin-concentrating hormone receptor 1 (Homo sapiens, UniProt Q99705). Kind of data set: biochemical. The data set is classed as cell-based, CHO-K1.
Data set [2] addresses T1, Melanin-concentrating hormone receptor 1. Kind of data set: Antagonist activity at human MCHR1 expressed in CHO-K1 cells assessed as inhibition of MCH peptide mediated response measuring [3H]inositol phosphate production by IP3-SPA-YSI assay. The data set is classed as functional, cell-based.
The target in another data set is hERG (KCNH2) (Homo sapiens, UniProt Q12809). Kind of data set: Inhibition of human ERG at 1 uM.
A short description of data set [3]: Solubility of the compound in 5% DMSO and 95% PBS after overnight incubation using plate shaker. The data set is classed as physicochemical. To be noted: 5% DMSO and 95% PBS; read-out: solubility. The essentials: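 A 10 mM DMSO stock was diluted into PBS to a final 500 µM (5% DMSO). The mix was left to precipitate overnight at RT on a plate shaker, then centrifuged. Supernatant absorbance was read at 260, 280 and 620 nm. Solubility is the absorbance ratio of PBS supernatant to an acetonitrile reference (100 and 500 µM). The 620 nm reading was used to exclude visible contamination.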

Data set [4] can be described thus: Stability in mouse blood assessed as compound remaining after 30 mins by HPLC analysis. The class given is ADME, tissue-based. The settings on record: read-out: Stability.
Data set [5] is described as follows: Metabolic stability in human liver microsomes assessed as compound remaining at 10 uM after 30 mins by HPLC analysis. The class given is ADME, Microsome. To be noted: read-out: Stability. Summed up:
(§1)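 Compound at 10 µM was incubated with 1 mg/ml mouse or pooled human liver microsomes in 0.1 M phosphate buffer, pH 7.4. Reaction was started with NADPH and run 30 min at 37 °C. Result is % parent remaining.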
On the technique in general: Microsomes from liver hold many membrane-bound enzymes, among them those of drug oxidation.

Data set [6] in a line: Metabolic stability in mouse liver microsomes assessed as compound remaining at 10 uM after 30 mins by HPLC analysis. The data set is classed as ADME, Microsome. To be noted: read-out: Stability. Summed up:
as §1

Data set [7] deals with T1, Melanin-concentrating hormone receptor 1. Kind of data set: Antagonist activity at human MCHR1 expressed in CHO-K1 cells assessed as inhibition of MCH peptide mediated response measuring [3H]inositol phosphate production at 10 uM by IP3-SPA-YSI assay. Also noted: scale not given: the % may be the effect or the level left. The class given is functional, cell-based.
Data set [8] in a line: Cmax in Swiss albino mouse brain at 30 mg/kg, po. The class given is ADME, organism-based. Set-up: dose 30 mg/kg, route oral. The essentials:
(§2)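 Swiss Albino mice given a single oral dose of 30 mg/kg. Plasma and brain were sampled over 0–8 h. AUC(0–8), Cmax, Tmax and t1/2 were derived for each matrix.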

A short description of data set [9]: Half life in Swiss albino mouse brain at 30 mg/kg, po. The data set is classed as ADME, organism-based. Set-up: dose 30 mg/kg, route oral. Summed up:
as §2

Data set [10] in a line: Cmax in Swiss albino mouse plasma at 30 mg/kg, po. The class given is ADME, organism-based. Also noted: dose 30 mg/kg, route oral. Summed up: as §2
Data set [11] is described as follows: AUC (0 to 8 hrs) in Swiss albino mouse plasma at 30 mg/kg, po. The class given is ADME, organism-based. Set-up: time < 8 hr, dose 30 mg/kg, route oral. Summed up:
as §2

A short description of data set [12]: Tmax in Swiss albino mouse brain at 30 mg/kg, po. The data set is classed as ADME, organism-based. Set-up: dose 30 mg/kg, route oral. Summed up: as §2
The next data set deals with Mus musculus. Kind of data set: Antiobesity activity in diet induced obese C57BL/6J mouse assessed as decrease in body weight at 30 mg/kg, po bid for 14 days measured at day 14 relative to control. The data set is classed as functional. Set-up: scale not given: the % may be the effect or the level left. Summed up:
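C57BL/6J mice were fed a high-fat diet (60% calories from fat) for about 3 months, to roughly 45 g average body weight. Animals were grouped by initial weight. Dosing was oral, 30 mg/kg twice daily for 14 days, against vehicle controls (n = 12). Body weight and food intake were recorded daily.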

Data set [13] is described as follows: Tmax in Swiss albino mouse plasma at 30 mg/kg, po. The data set is classed as ADME, organism-based. Also noted: dose 30 mg/kg, route oral. The essentials: as §2
A short description of data set [14]: Half life in Swiss albino mouse plasma at 30 mg/kg, po. Set-up: dose 30 mg/kg, route oral. The data set is classed as ADME, organism-based. The essentials:
as §2

Data set [15] in a line: AUC (0 to 8 hrs) in Swiss albino mouse brain at 30 mg/kg, po. The data set is classed as ADME, organism-based. Set-up: time < 8 hr, dose 30 mg/kg, route oral. The essentials: as §2
The target of data set [16] is Voltage-gated inwardly rectifying potassium channel KCNH2 (Homo sapiens, UniProt Q12809).
Sequence of Voltage-gated inwardly rectifying potassium channel KCNH2 (Q12809 whole entry): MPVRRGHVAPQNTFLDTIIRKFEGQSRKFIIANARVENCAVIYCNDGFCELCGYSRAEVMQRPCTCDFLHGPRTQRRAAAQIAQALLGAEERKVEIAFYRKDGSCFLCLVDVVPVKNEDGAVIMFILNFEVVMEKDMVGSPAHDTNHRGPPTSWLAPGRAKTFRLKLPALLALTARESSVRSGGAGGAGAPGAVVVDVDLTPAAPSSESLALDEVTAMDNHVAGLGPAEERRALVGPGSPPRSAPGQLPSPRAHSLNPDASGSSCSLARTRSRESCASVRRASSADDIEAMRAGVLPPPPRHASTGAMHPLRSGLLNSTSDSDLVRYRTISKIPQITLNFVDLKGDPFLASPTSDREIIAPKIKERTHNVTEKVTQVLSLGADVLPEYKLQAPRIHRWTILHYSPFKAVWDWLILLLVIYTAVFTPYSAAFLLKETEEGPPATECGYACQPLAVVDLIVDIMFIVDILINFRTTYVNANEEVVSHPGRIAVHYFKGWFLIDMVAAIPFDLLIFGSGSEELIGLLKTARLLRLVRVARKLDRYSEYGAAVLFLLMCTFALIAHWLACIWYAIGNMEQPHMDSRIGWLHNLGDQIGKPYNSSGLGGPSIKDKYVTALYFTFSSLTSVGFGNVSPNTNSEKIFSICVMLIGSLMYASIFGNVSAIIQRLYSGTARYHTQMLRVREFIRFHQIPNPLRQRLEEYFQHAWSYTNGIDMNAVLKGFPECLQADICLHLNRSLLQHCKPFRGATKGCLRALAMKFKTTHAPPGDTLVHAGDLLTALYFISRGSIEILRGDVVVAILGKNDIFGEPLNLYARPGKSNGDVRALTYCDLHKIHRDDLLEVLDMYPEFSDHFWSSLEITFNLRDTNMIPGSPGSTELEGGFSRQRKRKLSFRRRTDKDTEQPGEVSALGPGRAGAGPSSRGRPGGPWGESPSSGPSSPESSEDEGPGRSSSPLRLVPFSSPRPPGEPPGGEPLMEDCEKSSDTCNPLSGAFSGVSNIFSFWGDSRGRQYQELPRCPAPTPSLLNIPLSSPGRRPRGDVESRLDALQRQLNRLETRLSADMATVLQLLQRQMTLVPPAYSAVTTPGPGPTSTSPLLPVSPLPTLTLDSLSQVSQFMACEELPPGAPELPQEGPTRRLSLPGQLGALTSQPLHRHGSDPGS

Sequence of hERG (KCNH2) (Q12809 whole entry): as above
T1 sequence (Q99705 whole entry): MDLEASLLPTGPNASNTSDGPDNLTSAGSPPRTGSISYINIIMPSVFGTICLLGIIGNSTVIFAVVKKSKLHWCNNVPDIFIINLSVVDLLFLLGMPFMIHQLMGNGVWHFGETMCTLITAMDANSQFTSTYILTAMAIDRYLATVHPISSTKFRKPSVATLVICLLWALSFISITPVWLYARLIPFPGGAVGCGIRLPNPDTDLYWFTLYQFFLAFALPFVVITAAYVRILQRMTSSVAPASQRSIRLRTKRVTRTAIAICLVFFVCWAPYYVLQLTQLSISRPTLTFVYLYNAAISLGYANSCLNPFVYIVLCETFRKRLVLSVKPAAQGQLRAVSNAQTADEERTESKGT

Take `Cc1nc(N2CCC(O)(C3CCC3)CC2)nc2ccc(NC(=O)COc3ccc(OC(F)(F)F)cc3)cc12`: the negative-log IC50 (pIC50) is 7.10 in [1] and 7.57 in [2]. The same molecule showed an inhibition at 1 µM against hERG (KCNH2) of 31%.
Regarding `Cc1nc(N2CCN(C(=O)C3CCC3)CC2)nc2ccc(NC(=O)COc3ccc(OC(F)(F)F)cc3)cc12`, the values for the pIC50 in data set [1] and in [2] were 7.08 and 7.35, respectively. Besides, the solubility in data set [3] worked out at 4 µM (≈ 2.17 µg/mL). The remaining at 0.5 h in data set [4] is 45%. The remaining at 0.5 h, 10 µM stood at 52% in data set [5] and 69% in data set [6].
In the case of `Cc1nc(N2CCC(O)(C(N)=O)CC2)nc2ccc(NC(=O)COc3ccc(OC(F)(F)F)cc3)cc12`, the pIC50 in [1] is 6.20. Moreover, the Activity in data set [7] is 72%.
Regarding `Cc1nc(N2CCC(C(=O)C3CC3)CC2)nc2ccc(NC(=O)COc3ccc(OC(F)(F)F)cc3)cc12`, the values for the pIC50 in data set [1] and in data set [2] were 8.00 and 7.85, respectively. At hERG (KCNH2), this molecule came in with an inhibition at 1 µM of 32%.
Turning to `Cc1nc(N2CCC(N3CCOCC3)CC2)nc2ccc(NC(=O)COc3ccc(OC(F)(F)F)cc3)cc12`, the results for the pIC50 in data set [1] and in data set [2] were 8.22 and 7.80, respectively. Besides, the solubility in data set [3] is 12 µM (≈ 6.55 µg/mL). Moreover, the figures for the Cmax in data set [8] and in [10] were 2660 nM and 430 nM, respectively. In addition, the half-life in [9] is 1.7 h; in data set [14], 3 h. The AUC(0-t) at 8 h in data set [11] stood at 1.02 µM·h; in [15] it was 6.21 µM·h. The Tmax in [12] and in data set [13] was 1 h each time. For the same molecule, the Activity with Mus musculus is recorded as 12%. In data set [4], the remaining at 0.5 h was determined as 29%.
With `Cc1nc(N2CCC(C(=O)NC(C)C)CC2)nc2ccc(NC(=O)COc3ccc(Cl)cc3)cc12`, the values for the pIC50 in [1] and in data set [2] were 7.82 and 7.60, respectively. Also, the solubility in data set [3] stood at 132 µM (≈ 65.5 µg/mL). For the same molecule, in data set [4], the remaining at 0.5 h was found to be 49%. The remaining at 0.5 h, 10 µM in data set [5] stood at 70%; in data set [6], 11%.
As to `Cc1nc(N2CCC(N3CCCC3)CC2)nc2ccc(NC(=O)COc3ccc(Cl)cc3)cc12`, the pIC50 in data set [1] was 7.70; in [16], 6.35; in data set [2] it was 7.09.
As for `Cc1nc(N2CCC(N3CCCC3)CC2)nc2ccc(NC(=O)C(C)Oc3ccc(Cl)cc3)cc12` (stereo not given), the pIC50 in data set [1] is 6.59; in data set [2], 6.40. In addition, in [3], the solubility came to 272 µM (≈ 134 µg/mL). Further, the remaining at 0.5 h in data set [4] was 67%. At hERG (KCNH2), this molecule gave an inhibition at 1 µM of 76%. The remaining at 0.5 h, 10 µM in data set [6] is 34%.
Consider `Cc1nc(N2CCC(N3CCCC3=O)CC2)nc2ccc(NC(=O)COc3ccc(OC(F)(F)F)cc3)cc12`, for which the pIC50 in data set [1] is 7.72; in [16] it was 5.43; in data set [2] it was 8.40.
